{"data": "Measured values pooled from the literature", "effect on": "cell growth or viability", "note": "Compare with care: the assays were run in different laboratories."}
{"Compound": "Cc1ncc(CN2CCN(Cc3ccccn3)CC2)c2cc(C(=O)c3ccc4c(c3)OCCO4)oc12", "cell line": "NCI-H1975", "method": "MTT", "time": "72 h", "measurement": "IC50", "value": "38.8 µM"}
{"Compound": "C=CC(=O)NC1CCN(c2ncc3ncnc(Nc4ccc(Oc5ccc6c(c5)ncn6C)c(C)c4)c3n2)CC1", "cell line": "SUM-159-PT", "measurement": "EC50", "value": "0.334 µM"}
{"Compound": "CC(C)c1ccccc1[C@@H]1CCCN1C1CC2(CCN(c3ccc(C(=O)NS(=O)(=O)c4ccc(NC[C@H]5CC[C@](C)(O)CC5)c([N+](=O)[O-])c4)c(Oc4cnc5[nH]ccc5c4)c3)CC2)C1", "cell line": "Rec1", "method": "ATP luminescence", "time": "48 h", "measurement": "IC50", "value": "0.183 µM"}
{"Compound": "C=CC(=O)Nc1cc(Nc2nccc(-c3cn(C)c4ccccc34)n2)c(OC)cc1N(C)CCN(C)C", "cell line": "NCI-H1975", "method": "MTT", "time": "72 h", "measurement": "IC50", "value": "29.5 µM"}
{"Compound": "O=C1CC[C@@H](COc2ccc(C(=O)C(Cl)Cl)cc2[N+](=O)[O-])N1", "cell line": "NCI-H1975", "method": "MTT", "concentration": "2.5 µM", "measurement": "inhibition", "value": "96.7%"}
{"Compound": "O=C(NO)c1ccc(CNc2nc3cccc(-c4ccc5c(c4)OCO5)n3n2)cc1", "cell line": "SF-539", "method": "SRB", "measurement": "GI50", "value": "0.6 µM"}
{"Compound": "CN(C)C/C=C/C(=O)Nc1cc2c(Nc3ccc(F)c(Cl)c3)ncnc2cc1O[C@H]1CCOC1", "cell line": "NCI-H1975", "method": "MTT", "time": "72 h", "measurement": "IC50", "value": "30.5 µM"}
{"Compound": "Cc1sc2c(c1C)C(c1ccc(Cl)cc1)=N[C@@H](CC(=O)NCCCCCCCCNC(=O)COc1cccc3c1C(=O)N(C1CCC(=O)NC1=O)C3=O)c1nnc(C)n1-2 (some centres unmarked)", "cell line": "SET-2", "method": "ATP luminescence", "measurement": "IC50", "value": "0.035 µM"}
{"Compound": "Cc1ccc2c(-c3cc4c(CN5CCN(Cc6ccccn6)CC5)cnc(C)c4o3)cc(=O)oc2c1", "cell line": "NCI-H1975", "method": "MTT", "time": "72 h", "measurement": "IC50", "value": "32.1 µM"}
{"Compound": "CC(C)Oc1ccc(S(=O)(=O)c2ccc(Oc3cc(OCC(N)=O)c(C(=O)C(Cl)Cl)cc3[N+](=O)[O-])cc2)cc1", "cell line": "HEK293", "method": "MTT", "time": "72 h", "measurement": "IC50", "value": "1.22 µM"}
{"Compound": "C=C(F)C(=O)N1CCN(c2nc(OC[C@@H]3CCCN3C)nc3c2CCN(c2cccc4cccc(Cl)c24)C3)C[C@@H]1CC#N", "cell line": "SW1463", "method": "ATP luminescence", "measurement": "IC50", "value": "0.367 µM"}
{"Compound": "COc1cccc2c1C(=O)c1c(O)c3c(c(O)c1C2=O)C[C@@](O)(C(=O)CO)C[C@@H]3O[C@H]1C[C@H](N)[C@H](O)[C@H](C)O1", "cell line": "HEK293", "method": "MTT", "time": "72 h", "measurement": "IC50", "value": "0.06 µM"}
{"Compound": "COc1cc2c3c(n(CCCNCCO)c(=O)c2cc1OC)-c1nc2c(cc1C3=O)OCO2", "cell line": "SF-539", "method": "SRB", "time": "48 h", "measurement": "GI50", "value": "1 µM"}
{"Compound": "NC(=O)c1ccc(Oc2ccc(C(=O)C(Cl)Cl)cc2[N+](=O)[O-])cc1", "cell line": "NCI-H1975", "method": "MTT", "concentration": "2.5 µM", "measurement": "inhibition", "value": "97.2%"}
{"Compound": "C=CC(=O)N1CCC([C@@H]2CCNc3c(C(N)=O)c(-c4ccc(Oc5ccccc5)cc4)nn32)CC1", "cell line": "TMD8", "time": "6 days", "measurement": "IC50", "value": "0.0007 µM"}
{"Compound": "C=CC(=O)Nc1cc(Nc2nccc(-c3cn(C)c4ccccc34)n2)c(OC)cc1N(C)CCN(C)C", "cell line": "NCI-H1975", "method": "MTT", "concentration": "0.5 µM", "time": "72 h", "measurement": "inhibition", "value": "69.6%"}
{"Compound": "NC(=O)COc1ccc(C(=O)C(Cl)Cl)cc1[N+](=O)[O-]", "cell line": "NCI-H1975", "method": "MTT", "concentration": "2.5 µM", "measurement": "inhibition", "value": "26.3%"}
